Molecular target: T1, E-selectin (Homo sapiens, UniProt P16581)
T1 sequence (P16581 whole entry): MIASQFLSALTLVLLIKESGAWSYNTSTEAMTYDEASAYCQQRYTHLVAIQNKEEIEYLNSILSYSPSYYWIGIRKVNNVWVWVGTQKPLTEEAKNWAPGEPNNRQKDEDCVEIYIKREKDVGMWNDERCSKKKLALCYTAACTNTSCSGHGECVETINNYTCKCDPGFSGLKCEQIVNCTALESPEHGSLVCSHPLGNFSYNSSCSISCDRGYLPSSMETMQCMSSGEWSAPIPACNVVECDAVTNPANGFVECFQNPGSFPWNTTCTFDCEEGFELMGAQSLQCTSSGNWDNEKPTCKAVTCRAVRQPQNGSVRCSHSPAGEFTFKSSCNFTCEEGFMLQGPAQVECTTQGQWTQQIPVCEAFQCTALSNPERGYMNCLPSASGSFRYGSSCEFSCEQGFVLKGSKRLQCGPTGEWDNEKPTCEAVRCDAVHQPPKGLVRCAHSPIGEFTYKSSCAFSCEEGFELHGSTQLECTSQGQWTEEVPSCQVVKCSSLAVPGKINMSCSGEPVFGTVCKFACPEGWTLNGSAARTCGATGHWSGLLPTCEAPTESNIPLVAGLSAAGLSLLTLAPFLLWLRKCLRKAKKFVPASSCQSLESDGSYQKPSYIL
Test: Inhibition of MM6 cell adhesion to recombinant E-selectin by flow chamber assay
Outline: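 Wells coated overnight at 4 °C with recombinant soluble E-selectin (5 µg/mL in PBS with Ca2+/Mg2+). Background wells had no selectin. Compound in RPMI with 1% FCS and DMSO applied for 60 min, then washed. MM6 cells (1 × 10^6/mL, RPMI + 1% FCS) perfused at 1 dyn/cm2 shear for 4 min. Cells adhering ≥30 s were counted in four random fields in the first minute by phase-contrast video microscopy. Experiments run two or three times; IC50 by curve fitting.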

IC50	SMILES
28 µM	CCCCCCCCCCOc1cc(OCCCCCCCCCC)cc(OCCCCCCN(c2ccc(C(=O)O)cc2)c2ccc(C(=O)O)cc2)c1
20 µM	CCCCCCCCCCOc1cc(OCCCCCCCCCC)cc(OCCCCCCON=C(c2ccc(C(=O)O)cc2)c2ccc(C(=O)O)cc2)c1

Source: BindingDB's records for doi:10.1021/jm060468y (Johannes Gutenberg University, 2006)
